In ChEMBL document CHEMBL1144707, “Antiparasitic, antineuroinflammatory, and cytotoxic polyketides from the marine sponge Plakortis angulospiculatus collected in Brazil” (J Nat Prod, 2008):
In brackets after ≈: the same amount, converted by molar mass. Activity calls are given as the source filed them. The rule behind the calls is not given here.

Legend:
[1] = Antiinflammatory activity in rat neonatal brain microglia cells assessed as phorbol 12-myristate 13-acetate-stimulated thromboxane B2 release; assay type: functional, cell-based
Method in brief: (§1)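 Rat neonatal brain microglia, 2 × 10^5 cells per well, primed with E. coli LPS (0.3 ng/mL) for 17 h at 35.9 °C in 5% CO2. Cells were washed with HBSS, exposed to compounds (0.1–10 µM) or DMSO vehicle for 15 min, then stimulated with PMA (1 µM) for 70 min. O2-, TXB2 and LDH release were measured, duplicates, two independent experiments. IC50 for O2- and TXB2. LDH50 is the concentration giving 50% of the LDH release seen with 0.1% Triton X-100.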

[2] = Antiinflammatory activity in rat neonatal brain microglia cells assessed as drug level causing 50% LDH release; assay type: functional, cell-based; method in brief: as §1
Leishmania chagasi [3] = assay: Antileishmanial activity against Leishmania chagasi promastigotes infected in hamster after 48 hrs by MTT assay; assay type: functional, organism-based
Method in brief: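 Promastigotes maintained in M-199 with 10% calf serum and 0.25% hemin at 24 °C, seeded at 1 × 10^6 cells/well. Incubated with 0.488–500 µg/mL for 48 h at 24 °C, pentamidine as standard. Viability by MTT at 570 nm.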

Leishmania chagasi [4] = assay: Antileishmanial activity against Leishmania chagasi intracellular amastigotes infected in hamster macrophages after 48 hrs […]; assay type: functional, organism-based
Method in brief: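 Intracellular amastigotes tested in infected macrophages, with pentavalent antimony as standard. Amastigotes were obtained from hamster spleens 60–70 days postinfection. Parasite burden was scored as the mean number of amastigotes per macrophage over 500 cells. Result expressed as IC50.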

[5] = Selectivity index, ratio of IC50 for human macrophages to IC50 for antileishmanial activity against Leishmania chagasi intracellular amastigotes; assay type: functional
Method in brief: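 Ratio of macrophage cytotoxicity IC50 (MTT, 48 h) to IC50 against L. chagasi intracellular amastigotes.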

[6] = Cytotoxicity against human macrophages after 48 hrs by MTT assay; assay type: cell-based, Macrophage
HCT-8 = assay: Cytotoxicity against human HCT8 cells; assay type: functional, cell-based
Trypanosoma cruzi = assay: Antitrypanosomal activity against Trypanosoma cruzi Y infected in […] LLC-MK2 cells after 24 hrs by MTT assay; assay type: functional, organism-based; details: LLC-MK2, 24 h
Method in brief: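 Free trypomastigotes (Y strain) from LLC-MK2 cultures, seeded at 1 × 10^6 cells/well. Incubated up to 100 µg/mL for 24 h at 37 °C in 5% CO2, benznidazole as standard. Viability by MTT conversion, formazan extracted with 10% SDS for 18 h at 24 °C. IC50 in µg/mL.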

[7] = Antiinflammatory activity in rat neonatal brain microglia cells assessed as phorbol 12-myristate 13-acetate-stimulated superoxide release; assay type: functional, cell-based; method in brief: as §1
[8] = Selectivity index, ratio of mouse peritoneal macrophages to Antitrypanosomal activity against Trypanosoma cruzi Y
HL-60 = assay: Cytotoxicity against human HL60 cells; assay type: functional, cell-based
[9] = Toxicity in BALB/c mouse erythrocytes assessed as hemolysis at 6.25 ug/ml after 2 hrs; assay type: cell-based, Erythrocyte; details: read-out: Activity
Method in brief: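 A 3% suspension of BALB/c mouse erythrocytes incubated with compounds for 2 h at 25 °C. Supernatant absorbance read at 550 nm.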

MDA-MB-435 = assay: Cytotoxicity against human MDA-MB-435 cells; assay type: functional, cell-based
SF-295 = assay: Cytotoxicity against human SF295 cells; assay type: functional, cell-based
Leishmania chagasi [10] = assay: Induction of morphological changes in Leishmania chagasi promastigotes assessed as nuclear membrane blebs at 17 ug/ml after 5 hrs by electron microscopy; assay type: functional, organism-based
Method in brief: (§2)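 Promastigotes (kept in M-199 with 10% calf serum and 0.25% hemin at 24 °C) incubated with compound at 17 µg/mL at 24 °C for 0, 1, 3, 5 or 7 h. Cells then processed for transmission electron microscopy and compared with an untreated control for ultrastructural changes.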

Leishmania chagasi [11] = assay: Induction of morphological changes in Leishmania chagasi promastigotes assessed as increase in vacuoles at 17 ug/ml after 3 hrs by electron microscopy; assay type: functional, organism-based; method in brief: as §2
Leishmania chagasi [12] = assay: Induction of morphological changes in Leishmania chagasi promastigotes assessed as nuclear destruction with chromatin decondensation at 17 ug/ml after 5 hrs by electron microscopy; assay type: functional, organism-based; method in brief: as §2
Macrophage = assay: Induction of nitric oxide in BALB/c mouse peritoneal macrophages at 4 ug/mL after 24 hrs by griess assay; assay type: functional, cell-based
Method in brief: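 Peritoneal macrophages incubated 24 h at 37 °C with compound at 4 µg/mL. LPS at 50 µg/mL served as the internal activation control. NO measured by Griess reaction, absorbance at 540 nm.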

Leishmania chagasi [13] = assay: Induction of morphological changes in Leishmania chagasi promastigotes assessed as cell membrane detachment at 17 ug/ml after 5 hrs by electron microscopy; assay type: functional, organism-based; method in brief: as §2
Leishmania chagasi [14] = assay: Induction of morphological changes in Leishmania chagasi promastigotes assessed as flagellar blebs at 17 ug/ml after 3 hrs by electron microscopy; assay type: functional, organism-based; method in brief: as §2
Leishmania chagasi [15] = assay: Induction of morphological changes in Leishmania chagasi promastigotes assessed as abnormal chromatin at 17 ug/ml after 3 hrs by electron microscopy; assay type: functional, organism-based; method in brief: as §2
Leishmania chagasi [16] = assay: Induction of morphological changes in Leishmania chagasi promastigotes assessed as mitochondrial swelling at 17 ug/ml after 3 hrs by electron microscopy; assay type: functional, organism-based; method in brief: as §2
[17] = Leishmania chagasi, 48 h, read-out: IC50
[18] = Homo sapiens, Macrophage, 48 h, read-out: IC50

Compound: CC/C=C/[C@H](CC)C[C@]1(C)C=C(CC)/C(=C/C(=O)OC)O1 [SPONGOSORITIN A]
- IC50 [1]: > 10 µM
- IC50 [2]: > 10 µM
- IC50 (Leishmania chagasi [3]): 2.5 µg/mL (≈ 8.55 µM)
- IC50 (Leishmania chagasi [4]; [17]): 3.1 µg/mL (≈ 10.6 µM)
- Selectivity index [5]: 9.6
- IC50 [6, 18]: 29.8 µg/mL (≈ 102 µM)
- IC50 (HCT-8): > 25 µg/mL
- IC50 (Trypanosoma cruzi): 25.7 µg/mL (≈ 87.9 µM)
- IC50 [7]: > 10 µM
- Selectivity index [8]: 1.15
- IC50 (HL-60): > 25 µg/mL
- hemolysis at 2 h, 6.25 ug/ml [9]: 1.8%
- IC50 (MDA-MB-435): > 25 µg/mL
- IC50 (SF-295): > 25 µg/mL

Compound: CC/C=C/[C@H](CC)C[C@]1(CC)C=C(CC)/C(=C/C(=O)OC)O1
- IC50 [1]: > 10 µM
- IC50 [2]: > 10 µM
- IC50 (Leishmania chagasi [3]): 8.5 µg/mL (≈ 27.7 µM)
- IC50 (Leishmania chagasi [4]; [17]): 1.6 µg/mL (≈ 5.22 µM)
- Selectivity index [5]: 18.6
- IC50 [6, 18]: 30.2 µg/mL (≈ 98.5 µM)
- IC50 (HCT-8): 7.2 µg/mL (≈ 23.5 µM)
- IC50 (Trypanosoma cruzi): 16.5 µg/mL (≈ 53.8 µM)
- IC50 [7]: > 10 µM
- Selectivity index [8]: 1.8
- IC50 (HL-60): 8.6 µg/mL (≈ 28.1 µM)
- hemolysis at 2 h, 6.25 ug/ml [9]: 7.24%
- IC50 (MDA-MB-435): 9.6 µg/mL (≈ 31.3 µM)
- IC50 (SF-295): 11.4 µg/mL (≈ 37.2 µM)

Compound: CCCC[C@H](CC)C[C@]1(CC)C=C(CC)/C(=C\C(=O)OC)O1
- IC50 [1]: > 10 µM
- IC50 [2]: > 10 µM
- IC50 (Leishmania chagasi [3]): 3.9 µg/mL (≈ 12.6 µM)
- IC50 (Leishmania chagasi [4]; [17]): 3.4 µg/mL (≈ 11 µM)
- Selectivity index [5]: 9.2
- IC50 [6, 18]: 31.6 µg/mL (≈ 102 µM)
- IC50 (HCT-8): 8 µg/mL (≈ 25.9 µM)
- IC50 (Trypanosoma cruzi): 31.6 µg/mL (≈ 102 µM)
- IC50 [7]: > 10 µM
- Selectivity index [8]: 1
- IC50 (HL-60): 15.2 µg/mL (≈ 49.3 µM)
- hemolysis at 2 h, 6.25 ug/ml [9]: 0%
- IC50 (MDA-MB-435): 6.5 µg/mL (≈ 21.1 µM)
- IC50 (SF-295): 16.8 µg/mL (≈ 54.5 µM)

Compound: N=C(N)c1ccc(OCCCCCOc2ccc(C(=N)N)cc2)cc1 [PENTAMIDINE]
- IC50 (Leishmania chagasi [3]): 0.1 µg/mL (≈ 0.294 µM)
- IC50 [6, 18]: 8.7 µg/mL (≈ 25.6 µM)

Compound: CC/C=C/[C@H](CC)C[C@@]1(C)C[C@@H](CC)[C@@H](CC(=O)OC)OO1 [PLAKORTIN]
- IC50 [1]: > 1 µM
- IC50 [2]: > 10 µM
- IC50 (Leishmania chagasi [3]): 6 µg/mL (≈ 19.2 µM)
- IC50 [6, 18]: 4.7 µg/mL (≈ 15 µM)
- IC50 (HCT-8): 3 µg/mL (≈ 9.6 µM)
- IC50 [7]: > 1 µM
- IC50 (HL-60): 13.3 µg/mL (≈ 42.6 µM)
- hemolysis at 2 h, 6.25 ug/ml [9]: 0%
- IC50 (MDA-MB-435): 10.4 µg/mL (≈ 33.3 µM)
- IC50 (SF-295): 9.8 µg/mL (≈ 31.4 µM)

Compound: MEGLUMINE ANTIMONATE
- IC50 (Leishmania chagasi [4]): 21 µg/mL
- IC50 ([6]; macrophage): > 1000 µg/mL

Compound: O=C(Cn1ccnc1[N+](=O)[O-])NCc1ccccc1 [BENZNIDAZOLE]
- IC50 (Trypanosoma cruzi): 36.3 µg/mL (≈ 139 µM)

Compound: CC/C=C/[C@H](CC)C/C(=C/[C@@]1(CC)C[C@H](CC)[C@H](CC(=O)O)OO1)CC [PLAKORTIDE N]
- Activity (Leishmania chagasi [10]): Active
- IC50 [1]: 0.93 µM
- Activity (Leishmania chagasi [11]): Active
- IC50 [2]: > 10 µM
- Activity (Leishmania chagasi [12]): Active
- IC50 (Leishmania chagasi [3]): 1.9 µg/mL (≈ 5.18 µM)
- Activity (Macrophage): inactive
- IC50 (Leishmania chagasi [4]; [17]): 0.5 µg/mL (≈ 1.36 µM)
- Selectivity index [5]: 31.7
- Activity (Leishmania chagasi [13]): Active
- IC50 [6, 18]: 16.6 µg/mL (≈ 45.3 µM)
- Activity (Leishmania chagasi [14]): Active
- Activity (Leishmania chagasi [15]): Active
- Activity (Leishmania chagasi [16]): Active
- IC50 (Trypanosoma cruzi): 2.3 µg/mL (≈ 6.27 µM)
- IC50 [7]: > 10 µM
- Selectivity index [8]: 7.1
- hemolysis at 2 h, 6.25 ug/ml [9]: 0%
